Assay results published in ChEMBL document CHEMBL1800053, “Concise synthesis and antiangiogenic activity of artemisinin-glycolipid hybrids on chorioallantoic membranes” (Bioorg Med Chem Lett, 2010).

What was measured:
[1] = Embryotoxicity in fertilized chicken embryo at 2.5 nmol/egg; type: toxicity, Gallus gallus
Gallus gallus = species on record: Gallus gallus; experiment: Antiangiogenesis activity against fertilized chicken egg chorioallantoic membrane assessed as inhibition of neovascularization at 2.5 nmol/egg by CAM vessel development assay relative to control; type: functional, tissue-based
Outline: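 Fertilized chicken eggs incubated at 37 °C, 80–90% relative humidity. Day 3: window opened after removing 2 ml albumin. Day 5: sample loaded on a quarter-size coverslip placed on the CAM of each embryo, 2.5 nmol/egg. Scored as positive eggs out of 10 tested, graded inhibition effect, and % inhibition of vessel development relative to control.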

Structure (SMILES) | Activity [1] | inhibition (Gallus gallus) [%]
C[C@H]1[C@@H](CCOC(=O)CCCC[C@H](C)O[C@@H]2O[C@@H](C)[C@H](OC(=O)c3ccccc3)C[C@H]2OC(=O)c2ccccc2)O[C@@H]2O[C@@]3(C)CC[C@H]4[C@H](C)CC[C@@H]1[C@@]24OO3 | Toxic | 60
C[C@H]1[C@@H](CCCOC(=O)CCCC[C@H](C)O[C@@H]2O[C@@H](C)[C@H](O)C[C@H]2O)O[C@@H]2O[C@@]3(C)CC[C@H]4[C@H](C)CC[C@@H]1[C@@]24OO3 | Toxic | 60
CO[C@@H]1[C@H](OC(=O)/C=C/C=C/C=C/C=C/C(=O)O)CC[C@]2(CO2)[C@H]1[C@@]1(C)O[C@@H]1CC=C(C)C [FUMAGILLIN] | Toxic | 40
C[C@H]1[C@@H](CCOC(=O)CCCC[C@H](C)O[C@@H]2O[C@@H](C)[C@H](O)C[C@H]2O)O[C@@H]2O[C@@]3(C)CC[C@H]4[C@H](C)CC[C@@H]1[C@@]24OO3 | Toxic | 60
C=CCCCC[C@@H](C)O[C@@H]1O[C@@H](C)[C@H](OC(=O)C[C@H]2O[C@@H]3O[C@@]4(C)CC[C@H]5[C@H](C)CC[C@@H]([C@H]2C)[C@@]35OO4)C[C@H]1O | Toxic | 70
C=CCCCC[C@@H](C)O[C@@H]1O[C@@H](C)[C@H](O)C[C@H]1OC(=O)C[C@H]1O[C@@H]2O[C@@]3(C)CC[C@H]4[C@H](C)CC[C@@H]([C@H]1C)[C@@]24OO3 | 50% | 50
C[C@H]1[C@@H](CCCOC(=O)CCCC[C@H](C)O[C@@H]2O[C@@H](C)[C@H](OC(=O)c3ccccc3)C[C@H]2OC(=O)c2ccccc2)O[C@@H]2O[C@@]3(C)CC[C@H]4[C@H](C)CC[C@@H]1[C@@]24OO3 | Non-toxic | 80
C[C@H](CCCCC(=O)O)O[C@@H]1O[C@@H](C)[C@H](O)C[C@H]1O [DAUMONE] | Non-toxic | 70
C[C@H]1[C@@H](CC(=O)OCCCCC[C@@H](C)O[C@@H]2O[C@@H](C)[C@H](O)C[C@H]2O)O[C@@H]2O[C@@]3(C)CC[C@H]4[C@H](C)CC[C@@H]1[C@@]24OO3 | Non-toxic | 100
C[C@H]1[C@@H](OC(=O)CCCC[C@H](C)O[C@@H]2O[C@@H](C)[C@H](OC(=O)c3ccccc3)C[C@H]2OC(=O)c2ccccc2)O[C@@H]2O[C@@]3(C)CC[C@H]4[C@H](C)CC[C@@H]1[C@@]24OO3 | Toxic | 10
C[C@H]1[C@@H](CC(=O)O[C@@H]2C[C@@H](O)[C@H](C)O[C@H]2O[C@H](C)CCCCCO)O[C@@H]2O[C@@]3(C)CC[C@H]4[C@H](C)CC[C@@H]1[C@@]24OO3 | Non-toxic | 50
O=C1CC[C@H](N2C(=O)c3ccccc3C2=O)C(=O)N1 | Toxic | 40
C[C@H]1[C@@H](OC(=O)CCCC[C@H](C)O[C@@H]2O[C@@H](C)[C@H](O)C[C@H]2O)O[C@@H]2O[C@@]3(C)CC[C@H]4[C@H](C)CC[C@@H]1[C@@]24OO3 | Toxic | 50
C[C@H]1[C@@H](CC(=O)OCCCCC[C@@H](C)O[C@@H]2O[C@@H](C)[C@H](OCc3ccccc3)C[C@H]2OCc2ccccc2)O[C@@H]2O[C@@]3(C)CC[C@H]4[C@H](C)CC[C@@H]1[C@@]24OO3 | Toxic | 50
C[C@@H]1CC[C@H]2[C@@H](C)C(=O)O[C@@H]3O[C@@]4(C)CC[C@@H]1[C@]32OO4 [ARTEMISININ] | Non-toxic | 30
